The record followed here is publication PMC5995301 (International Journal of Nanomedicine, 2018).

As a reminder, the Papp is the rate of passage across a membrane or cell layer, normalised by area and donor concentration. Read a low Papp as slow passage. In general, half-life refers to the time in which the quantity being followed falls by half. A low value points to rapid decline. The term viability denotes a read-out of living cells in per cent, often relative to untreated cells.

The test system of data set [1] is human lung carcinoma (A549) cells. Nature of the data set: In vitro cytotoxic effect. It is filed as cell-based. The method in brief:
(§1)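 Cells were seeded at 5×10^3 cells/well and grown 24 h at 37°C. LLC cells were grown in DMEM with 10% FBS and A549 cells in RPMI with 10% FBS. Cells were exposed to serially diluted test compound at 0.01–10 μg/mL PMX-equivalent for 48 h. WST-8 (CCK-8) was added for 2 h and absorbance read at 450 nm. Viability is % of untreated cells; mean ± SD, n=6.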

Data set [2] in a line: Parallel artificial membrane permeability assay. Format: in vitro ADME. Conditions: PAMPA, pH 6.8. Summed up:
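Donor wells held test compound diluted in PBS pH 6.8 to 200 μg/mL PMX-equivalent; acceptor wells held PBS pH 6.8. Plates were incubated 5 h at room temperature, then donor and acceptor were both sampled. Permeated PMX was quantified by HPLC at 254 nm.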
For orientation: The PAMPA barrier holds no transporters, so it reflects passive diffusion.

The next data set concerns LLC tumor-bearing mice. The experiment in a line: In vivo tumor growth inhibition in LLC tumor-bearing mice. The arrangement: species or system C57BL/6 mice. The method in brief: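 Female C57BL/6 mice (20–25 g) received 1×10^6 LLC cells in 100 μL PBS pH 7.4 subcutaneously in the flank. At 80–100 mm3, mice were randomised into groups of 10 (untreated, oral daily, or IV once-weekly 20 mg/kg PMX in water). Oral groups were fasted 4 h before and 2 h after dosing. Calipers measured tumors every 3 days for 21 days; volume = a2×b×0.52. Mean ± SD, n=10.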

A further data set deals with A549 cells. Nature of the data set: In vitro wound-healing assay, A549 cells. It is filed as cell-based, human. The conditions noted are these: 48 h. Summed up:
(§2)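 Cells were plated at 3×10^4 cells/well on collagen-coated plates, LLC in DMEM and A549 in RPMI, each with 10% FBS. They were grown 48 h at 37°C to near-confluence. A wound maker scratched the monolayer, which was washed twice with PBS pH 7.4. Cells were then exposed to test compound at 0.01–10 μg/mL PMX-equivalent for 48 h at 37°C. Phase-contrast images every 12 h; automated edge-detection mask gave the area.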

Data set [3] can be described thus: In vitro permeability across a Caco-2 cell monolayer. Format: in vitro ADME. The conditions noted are these: human. The method in brief: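 Caco-2 monolayers were grown on Transwell inserts (0.4 μm pores, 1.12 cm2). Test compound was applied. Transported samples were filtered (0.45 μm PVDF), and drug in them was quantified by HPLC-UV. The apparent permeability coefficient was calculated from the transported amount.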

The nature of data set [4]: In vivo pharmacokinetic study in rats. Conditions: Sprague Dawley, rat, plasma, po, 20 mg/kg.
A further data set has as its system LLC cells. The experiment in a line: In vitro wound-healing assay, LLC cells. It is filed as cell-based. The conditions noted are these: equivalent to 0.5 μg/mL (0.84 μM) PMX, 48 h. Summed up: as §2
A short description of the next data set: In vitro drug release. It is filed as physicochemical. Conditions: basket 100 rpm.
Data set [5] has as its system Lewis lung carcinoma (LLC) cells. Nature of the data set: In vitro cytotoxic effect. It is filed as cell-based. The conditions noted are these: 48 h, read-out: Cell viability. The method in brief: as §1
[6] abbreviates: once-weekly IV 20 mg/kg PMX, 3 weeks.

Bounds are passed on as bounds.

As for “2-hydroxypropyl-beta-cyclodextrin [HP-beta-CD]”, in data set [1] (A549 cells, excipient alone, amount matching the same molar concentration of PMX), the “Cell viability after the addition of excipient alone” value is over 80%.

The molecule `Nc1nc2[nH]cc(CCc3ccc(C(=O)N[C@@H](CCC(=O)O)C(=O)O)cc3)c2c(=O)[nH]1` [PMX, N-[4-[2-(2-amino-3,4-dihydro-4-oxo-7H-pyrrolo[2,3-d]pyrimidin-5-yl)-ethyl]-benzoyl]-L-glutamic acid] displayed an apparent permeability (Papp) at 5 h, 200 μg/mL in data set [2] of 0.665 ± 0.207 ×10⁻⁶ cm/s. The “Reduction in tumor volume and mass vs control mice” value in the data set on LLC tumor-bearing mice (once-a-day oral 20 mg/kg PMX in water, 21 days) was “did not show significant reductions in the tumor volume and mass”. Besides, in the data set with LLC tumor-bearing mice (setting [6]), the “Tumor volume lower than control group” value stood at 49% and the “Tumor volume lower than oral PMX group” value worked out at 46%. The “Inhibition of cell proliferation/migration, fold higher than control cells” value in the data set with A549 cells (equivalent to 0.5 μg/mL (0.84 μM) PMX) is recorded as 1.28 fold. The Wound recovery rate with A549 cells (equivalent to 1 μg/mL (1.67 μM) PMX) is 54.0%±5.09%. Further, the Papp at 5 h, 100 μg/mL in data set [3] was 0.498 ± 0.096 ×10⁻⁶ cm/s. Besides, the half-life in [4] was 7.03 ± 1.61 h. The Relative wound recovery in the data set with LLC cells is on record as 57.5%±5.76%. Moreover, in the data set “In vitro drug release” (0.1 N HCl pH 1.2, 37°C), the “Drug dissolved within 15 min” value is listed as “More than 90%”. For the same molecule, in the data set “In vitro drug release” (phosphate buffer pH 6.8, 37°C), the “Drug released within 15 min” value was “More than 90%”. For the same molecule, in data set [5], the viability at 0.08 µM is under 80%, the viability at 0.84 µM turned out to be 45.4% and the viability at 5 µg/mL came out at 29.8%. Further, in data set [1] (Homo sapiens, A549, 48 h, read-out: Cell viability), the viability at 8.37 µM was determined as 52.2%.
